Consider 25 molecules from ChEMBL document CHEMBL4219080, “Discovery of novel 4-aryl-thieno[1,4]diazepin-2-one derivatives targeting multiple protein kinases as anticancer agents” (Bioorg Med Chem, 2018).

Experiment [1] is described as follows: Antiproliferative activity against human A375P cells after 24 hrs by MTT assay. In kind it is functional. The gist of the method:
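A375P cells grown in DMEM with 10% FBS and 1% penicillin/streptomycin at 37 °C, 5% CO₂. Harvested with trypsin-EDTA, seeded at 5×10³ cells/well and incubated 24 h before dosing with a 12-point, 3-fold serial dilution. Viability by MTT reduction, absorbance at 590 nm. IC50 derived by curve fitting.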
(Tetrazolium assays rely on reduction of a dye to a coloured formazan, in cell work by metabolically active cells.)

A further experiment has as its system U-937. As to the kind of experiment: Antiproliferative activity against human U937 cells after 24 hrs by MTT assay. The note with it: U-937, 24 h. In kind it is functional. The gist of the method:
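U937 cells kept in RPMI 1640 with 10% FBS, 1% penicillin/streptomycin and 25 mM HEPES (37 °C, 5% CO₂). Seeded at 5×10³ cells/well and held 24 h before exposure to 12 concentrations in 3-fold serial dilution. MTT reduction read at 570 nm. IC50 obtained by curve fitting.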

The target in experiment [2] is T1, Platelet-derived growth factor receptor beta (Homo sapiens, UniProt P09619). In words: Inhibition of human PDGFRb using poly[Glu:Tyr] (4:1) as substrate at 10 uM after 40 mins in presence of [gamma-33P]-ATP by liquid scintillation counting method.
T1 sequence (P09619 whole entry): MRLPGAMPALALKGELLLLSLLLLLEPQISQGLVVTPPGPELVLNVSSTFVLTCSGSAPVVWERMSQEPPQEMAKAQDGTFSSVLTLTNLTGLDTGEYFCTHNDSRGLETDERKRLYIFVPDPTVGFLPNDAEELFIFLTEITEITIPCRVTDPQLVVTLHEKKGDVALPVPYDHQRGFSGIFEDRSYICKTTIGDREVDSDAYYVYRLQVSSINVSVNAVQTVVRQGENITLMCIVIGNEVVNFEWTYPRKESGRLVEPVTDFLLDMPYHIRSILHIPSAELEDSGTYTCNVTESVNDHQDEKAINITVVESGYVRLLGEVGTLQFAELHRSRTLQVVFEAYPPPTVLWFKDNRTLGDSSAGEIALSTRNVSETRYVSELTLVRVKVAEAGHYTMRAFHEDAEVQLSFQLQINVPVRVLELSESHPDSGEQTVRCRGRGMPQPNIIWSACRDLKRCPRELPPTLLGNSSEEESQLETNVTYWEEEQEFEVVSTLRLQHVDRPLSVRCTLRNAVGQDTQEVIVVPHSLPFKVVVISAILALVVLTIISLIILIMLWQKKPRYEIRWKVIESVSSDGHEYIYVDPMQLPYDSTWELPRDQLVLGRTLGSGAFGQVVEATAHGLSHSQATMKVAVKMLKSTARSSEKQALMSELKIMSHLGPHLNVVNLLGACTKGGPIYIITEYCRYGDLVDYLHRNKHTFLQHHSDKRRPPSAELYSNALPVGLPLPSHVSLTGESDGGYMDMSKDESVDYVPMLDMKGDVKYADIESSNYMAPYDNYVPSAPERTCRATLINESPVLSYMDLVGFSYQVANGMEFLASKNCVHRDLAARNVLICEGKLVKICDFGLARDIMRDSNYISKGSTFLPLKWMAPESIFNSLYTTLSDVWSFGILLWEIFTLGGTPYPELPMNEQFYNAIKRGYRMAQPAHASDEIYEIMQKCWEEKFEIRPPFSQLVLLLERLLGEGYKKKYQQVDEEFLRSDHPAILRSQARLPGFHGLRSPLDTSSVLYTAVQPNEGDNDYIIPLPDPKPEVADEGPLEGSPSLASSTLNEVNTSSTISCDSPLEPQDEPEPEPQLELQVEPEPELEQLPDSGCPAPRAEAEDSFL
For experiment [3], the target named is T2, Macrophage colony-stimulating factor 1 receptor (Homo sapiens, UniProt P07333). As to the kind of experiment: Inhibition of human FMS using myelin basic protein as substrate after 40 mins in presence of [gamma-33P]-ATP by liquid scintillation counting method. The gist of the method:
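Radiometric filter-binding assay with human FMS (5–10 mU) in 25 mM Tris pH 7.5, 0.02 mM EGTA, 0.66 mg/mL myelin basic protein and 10 mM magnesium acetate, with [γ-33P]ATP (approx. 500 cpm/pmol). Started with Mg-ATP mix and run 40 min at room temperature. Stopped with 3% phosphoric acid, spotted on P30 filtermat, washed in 75 mM phosphoric acid then methanol, scintillation counted.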

The target of experiment [4] is T3, Proto-oncogene tyrosine-protein kinase receptor Ret (Homo sapiens, UniProt P07949). In words: Inhibition of RET (unknown origin) after 40 mins in presence of [gamma-33P]-ATP by liquid scintillation counting method.
T3 sequence (P07949 whole entry): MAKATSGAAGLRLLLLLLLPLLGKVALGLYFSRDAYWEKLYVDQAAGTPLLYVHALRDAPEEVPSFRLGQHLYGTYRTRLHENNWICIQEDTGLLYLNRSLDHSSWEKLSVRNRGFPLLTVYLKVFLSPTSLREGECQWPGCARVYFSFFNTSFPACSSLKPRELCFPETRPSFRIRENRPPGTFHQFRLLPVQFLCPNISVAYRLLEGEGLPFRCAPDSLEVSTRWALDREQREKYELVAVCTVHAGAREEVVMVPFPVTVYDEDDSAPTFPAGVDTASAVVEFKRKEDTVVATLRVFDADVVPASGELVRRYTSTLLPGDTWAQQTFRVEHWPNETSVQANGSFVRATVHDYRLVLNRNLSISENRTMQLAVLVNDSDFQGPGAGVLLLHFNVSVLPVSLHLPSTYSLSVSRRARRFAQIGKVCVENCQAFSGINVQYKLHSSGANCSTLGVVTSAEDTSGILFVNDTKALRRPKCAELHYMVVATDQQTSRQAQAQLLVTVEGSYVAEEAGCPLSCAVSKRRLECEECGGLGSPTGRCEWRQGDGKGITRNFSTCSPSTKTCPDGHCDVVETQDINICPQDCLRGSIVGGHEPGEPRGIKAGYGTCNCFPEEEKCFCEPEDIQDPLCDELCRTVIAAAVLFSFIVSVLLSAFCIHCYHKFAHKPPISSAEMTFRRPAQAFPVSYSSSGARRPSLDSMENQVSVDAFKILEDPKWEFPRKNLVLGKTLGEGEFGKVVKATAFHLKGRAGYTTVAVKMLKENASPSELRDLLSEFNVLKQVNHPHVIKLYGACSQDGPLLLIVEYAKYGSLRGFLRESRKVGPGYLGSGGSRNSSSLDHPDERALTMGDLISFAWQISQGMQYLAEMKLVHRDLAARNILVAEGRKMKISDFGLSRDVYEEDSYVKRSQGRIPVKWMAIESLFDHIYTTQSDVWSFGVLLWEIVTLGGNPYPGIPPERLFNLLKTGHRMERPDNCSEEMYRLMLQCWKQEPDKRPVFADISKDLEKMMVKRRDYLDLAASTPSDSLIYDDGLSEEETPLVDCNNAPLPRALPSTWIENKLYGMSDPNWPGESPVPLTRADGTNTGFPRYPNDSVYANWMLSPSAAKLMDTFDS
The target in experiment [5] is T4, Receptor-type tyrosine-protein kinase FLT3 (Homo sapiens, UniProt P36888).
T4 sequence (P36888 whole entry): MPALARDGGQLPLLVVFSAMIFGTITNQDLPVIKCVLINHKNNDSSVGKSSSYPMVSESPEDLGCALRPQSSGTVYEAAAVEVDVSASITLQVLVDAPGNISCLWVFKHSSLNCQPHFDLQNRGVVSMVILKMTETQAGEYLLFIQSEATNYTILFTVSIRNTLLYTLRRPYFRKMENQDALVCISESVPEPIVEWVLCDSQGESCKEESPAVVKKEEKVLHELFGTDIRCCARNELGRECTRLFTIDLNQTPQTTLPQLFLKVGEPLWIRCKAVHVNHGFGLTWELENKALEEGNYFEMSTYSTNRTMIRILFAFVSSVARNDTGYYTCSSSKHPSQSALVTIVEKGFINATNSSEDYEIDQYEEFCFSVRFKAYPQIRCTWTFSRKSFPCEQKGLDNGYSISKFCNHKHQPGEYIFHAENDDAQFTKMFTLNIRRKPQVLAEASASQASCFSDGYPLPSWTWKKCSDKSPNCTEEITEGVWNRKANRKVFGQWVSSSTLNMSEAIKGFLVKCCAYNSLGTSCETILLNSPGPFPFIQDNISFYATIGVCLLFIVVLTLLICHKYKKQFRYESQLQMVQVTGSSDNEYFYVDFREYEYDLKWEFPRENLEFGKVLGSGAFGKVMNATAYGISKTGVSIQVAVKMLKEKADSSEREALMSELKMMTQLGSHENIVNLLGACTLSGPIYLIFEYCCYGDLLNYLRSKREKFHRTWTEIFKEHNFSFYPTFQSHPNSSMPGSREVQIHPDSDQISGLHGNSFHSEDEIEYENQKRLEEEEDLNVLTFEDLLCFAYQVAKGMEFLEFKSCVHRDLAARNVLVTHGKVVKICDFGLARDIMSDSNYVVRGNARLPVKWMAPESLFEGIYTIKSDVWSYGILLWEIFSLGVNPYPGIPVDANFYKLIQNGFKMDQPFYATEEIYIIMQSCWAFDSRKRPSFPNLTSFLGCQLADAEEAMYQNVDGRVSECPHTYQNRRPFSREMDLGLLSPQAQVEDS
In words: Inhibition of FLT3 (unknown origin) after 40 mins in presence of [gamma-33P]-ATP by liquid scintillation counting method.

Experiment [6] deals with Vascular endothelial growth factor receptor 3 (Homo sapiens) (UniProt P35916). In words: Inhibition of human FLT4 using poly[Glu:Tyr] (4:1) as substrate at 10 uM after 40 mins in presence of [gamma-33P]-ATP by liquid scintillation counting method.
Chain of Vascular endothelial growth factor receptor 3 (Homo sapiens) (P35916 whole entry): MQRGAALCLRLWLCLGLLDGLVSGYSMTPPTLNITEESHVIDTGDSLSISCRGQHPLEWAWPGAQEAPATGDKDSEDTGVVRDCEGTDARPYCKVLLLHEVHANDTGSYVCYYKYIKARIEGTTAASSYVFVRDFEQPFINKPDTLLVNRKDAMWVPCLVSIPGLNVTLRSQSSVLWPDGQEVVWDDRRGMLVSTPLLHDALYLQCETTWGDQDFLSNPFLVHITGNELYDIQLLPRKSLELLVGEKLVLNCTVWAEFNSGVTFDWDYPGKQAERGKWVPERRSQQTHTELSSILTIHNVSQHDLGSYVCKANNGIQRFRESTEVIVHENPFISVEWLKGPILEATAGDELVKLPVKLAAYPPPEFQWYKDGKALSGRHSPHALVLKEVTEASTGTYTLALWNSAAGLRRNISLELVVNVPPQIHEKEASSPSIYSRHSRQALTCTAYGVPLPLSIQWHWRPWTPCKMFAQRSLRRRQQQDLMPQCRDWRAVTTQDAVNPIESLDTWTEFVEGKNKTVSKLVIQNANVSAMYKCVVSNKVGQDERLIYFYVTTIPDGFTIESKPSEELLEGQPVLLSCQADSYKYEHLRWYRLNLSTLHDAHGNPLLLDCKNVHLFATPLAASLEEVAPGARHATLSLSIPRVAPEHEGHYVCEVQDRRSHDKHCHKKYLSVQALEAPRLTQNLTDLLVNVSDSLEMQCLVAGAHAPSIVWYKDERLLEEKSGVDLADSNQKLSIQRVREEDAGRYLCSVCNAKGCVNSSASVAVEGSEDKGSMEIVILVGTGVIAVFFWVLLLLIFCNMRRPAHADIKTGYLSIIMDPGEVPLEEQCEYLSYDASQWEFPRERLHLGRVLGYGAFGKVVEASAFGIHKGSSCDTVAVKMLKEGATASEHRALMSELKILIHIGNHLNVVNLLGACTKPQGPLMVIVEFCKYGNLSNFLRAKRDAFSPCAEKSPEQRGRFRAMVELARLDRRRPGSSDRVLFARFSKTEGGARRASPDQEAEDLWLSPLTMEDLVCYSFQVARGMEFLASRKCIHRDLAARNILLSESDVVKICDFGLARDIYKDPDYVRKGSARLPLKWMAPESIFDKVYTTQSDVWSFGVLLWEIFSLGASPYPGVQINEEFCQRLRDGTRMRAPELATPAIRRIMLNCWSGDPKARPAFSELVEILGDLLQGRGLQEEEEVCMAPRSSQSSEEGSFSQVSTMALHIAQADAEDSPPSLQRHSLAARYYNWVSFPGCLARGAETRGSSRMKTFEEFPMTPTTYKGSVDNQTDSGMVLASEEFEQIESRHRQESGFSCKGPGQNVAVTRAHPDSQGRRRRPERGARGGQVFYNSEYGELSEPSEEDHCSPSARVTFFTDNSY
In experiment [7] the target is Receptor-type tyrosine-protein kinase FLT3 (Homo sapiens) (UniProt P36888). In words: Inhibition of human FLT3 using EAIYAAPFAKKK peptide as substrate at 10 uM after 40 mins in presence of [gamma-33P]-ATP by liquid scintillation counting method.
Experiment [8] deals with T2, Macrophage colony-stimulating factor 1 receptor. In words: Inhibition of human FMS using myelin basic protein as substrate at 10 uM after 40 mins in presence of [gamma-33P]-ATP by liquid scintillation counting method.
In experiment [9] the target is T3, Proto-oncogene tyrosine-protein kinase receptor Ret. In words: Inhibition of human RET using KKKVSRSGLYRSPSMPENLNRPR as substrate at 10 uM after 40 mins in presence of [gamma-33P]-ATP by liquid scintillation counting method.
Experiment [10] has as its target T1, Platelet-derived growth factor receptor beta. As to the kind of experiment: Inhibition of PDGFRb (unknown origin) after 40 mins in presence of [gamma-33P]-ATP by liquid scintillation counting method.

Structures are written as SMILES. Activity calls are given as the source filed them. No cut-off for these calls is given here. Bounds are passed on as bounds.

T2 sequence (P07333 whole entry): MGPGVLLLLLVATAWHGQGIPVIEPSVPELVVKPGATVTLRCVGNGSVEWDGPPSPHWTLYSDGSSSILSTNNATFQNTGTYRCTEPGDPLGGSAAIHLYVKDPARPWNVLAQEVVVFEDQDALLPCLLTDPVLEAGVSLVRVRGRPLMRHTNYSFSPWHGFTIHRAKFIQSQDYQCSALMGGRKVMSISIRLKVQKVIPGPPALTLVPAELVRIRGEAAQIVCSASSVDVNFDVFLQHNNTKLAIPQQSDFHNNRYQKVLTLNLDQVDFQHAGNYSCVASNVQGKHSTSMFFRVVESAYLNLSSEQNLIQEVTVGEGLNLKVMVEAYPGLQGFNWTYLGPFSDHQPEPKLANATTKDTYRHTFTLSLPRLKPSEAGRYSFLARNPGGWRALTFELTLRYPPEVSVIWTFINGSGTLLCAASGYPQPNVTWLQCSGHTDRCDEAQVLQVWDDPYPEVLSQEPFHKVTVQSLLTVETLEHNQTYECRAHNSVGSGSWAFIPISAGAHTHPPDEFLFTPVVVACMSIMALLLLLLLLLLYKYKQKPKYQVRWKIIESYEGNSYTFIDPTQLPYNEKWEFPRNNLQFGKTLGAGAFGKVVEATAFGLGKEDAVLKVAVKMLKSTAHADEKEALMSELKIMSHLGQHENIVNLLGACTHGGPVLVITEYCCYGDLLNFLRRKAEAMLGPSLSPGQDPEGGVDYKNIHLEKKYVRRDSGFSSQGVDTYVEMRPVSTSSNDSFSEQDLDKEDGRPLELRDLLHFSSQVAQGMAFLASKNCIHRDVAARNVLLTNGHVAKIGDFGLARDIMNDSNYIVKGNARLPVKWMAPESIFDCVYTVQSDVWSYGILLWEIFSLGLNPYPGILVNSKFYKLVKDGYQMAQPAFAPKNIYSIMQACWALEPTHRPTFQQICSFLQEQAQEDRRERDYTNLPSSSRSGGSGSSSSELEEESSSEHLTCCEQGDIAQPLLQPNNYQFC

With `O=C1CC(c2ccc(NC(=O)c3cc(N4CCOCC4)cc(C(F)(F)F)c3)cc2)=Nc2cscc2N1`, in experiment [1], the 50% growth inhibitory concentration (GI50) – broadly, the concentration that inhibits growth by half – came to 3.45 µM. In experiment [1], `O=C(Cc1ccc(-c2ccccc2)cc1)Nc1ccc(C2=Nc3cscc3NC(=O)C2)cc1` registered a GI50 of 8.7 µM.

For `O=C1CC(c2ccc(NC(=O)Nc3ccc(Cl)c(C(F)(F)F)c3)cc2)=Nc2cscc2N1`, the values for the GI50 (in the experiment on U-937; in experiment [1]) were 4.08 µM and 1.7 µM, respectively. Take `CCN1CCN(Cc2ccc(NC(=O)Nc3cccc(C4=Nc5cscc5NC(=O)C4)c3)cc2C(F)(F)F)CC1`: the results for the GI50 (in the experiment with U-937; in experiment [1]) were 2.75 µM and 1.82 µM, respectively. `O=C1CC(c2cccc(NC(=O)c3cnn(-c4ccccc4)c3C(F)(F)F)c2)=Nc2cscc2N1` gave a GI50 in the experiment on U-937 of 9.64 µM. This counts as single-digit micromolar. Take `O=C(Cc1c[nH]c2ccccc12)Nc1cccc(C2=Nc3cscc3NC(=O)C2)c1`: the GI50 (in the experiment with U-937; in [1]) was greater than 30 µM in each case. With `O=C1CC(c2cccc(NC(=O)c3ccccc3-c3ccccc3)c2)=Nc2cscc2N1`, the GI50 is 1.03 µM in the experiment with U-937 and 3.25 µM in experiment [1]. In the case of `Cc1c(C)c2c(c(C)c1O)CC[C@](C)(C(=O)Nc1cccc(C3=Nc4cscc4NC(=O)C3)c1)O2`, in experiment [1], the GI50 was greater than 30 µM. Turning to `CN1CCN(c2cc(C(=O)Nc3cccc(C4=Nc5cscc5NC(=O)C4)c3)cc(C(F)(F)F)c2)CC1`, the GI50 in experiment [1] was 3.04 µM.

As to `O=C1CC(c2cccc(NC(=O)Nc3ccc(Cl)c(C(F)(F)F)c3)c2)=Nc2cscc2N1`, the values for the GI50 (with U-937; in experiment [1]) were 14.3 µM and 8.25 µM, respectively. `O=C1CC(c2ccc(NC(=O)Nc3ccc(Cl)c(Cl)c3)cc2)=Nc2cscc2N1`: the GI50 in experiment [1] came out at 2.06 µM. On the same count and under the same terms, for `O=C1CC(c2ccc(NC(=O)c3cnn(-c4ccccc4)c3C(F)(F)F)cc2)=Nc2cscc2N1` the value was 6.85 µM; for `O=C1CC(c2cccc(NC(=O)c3ccc(Cl)c(C(F)(F)F)c3)c2)=Nc2cscc2N1`, 4.99 µM. On to `CCN1CCN(Cc2ccc(NC(=O)Nc3ccc(C4=Nc5cscc5NC(=O)C4)cc3)cc2C(F)(F)F)CC1`, for which the inhibition entry in experiment [2], in experiment [6], in [7], in experiment [8] and in [9] was “Active” each time. Further, the IC50 (in general, the midpoint of a concentration-inhibition curve) in experiment [3] is 0.00373 µM; in [4] it was 0.0716 µM; in experiment [5], 0.0279 µM; in [10], 0.0634 µM. Also, the GI50 in experiment [1] amounted to 0.32 µM. Turning to `O=C1CC(c2cccc(NC(=O)c3cnc4ccccc4c3)c2)=Nc2cscc2N1`, growth in experiment [1] was halved (GI50) at 6.87 µM. Take `CNC(=O)c1cc(Oc2ccc(NC(=O)Nc3ccc(Cl)c(C(F)(F)F)c3)cc2)ccn1` [SORAFENIB]: the GI50 with U-937 was 2.34 µM; in experiment [1], 3.4 µM. Taken in the same sequence, the figures for `O=C1CC(c2ccc(NC(=O)c3ccccc3-c3ccccc3)cc2)=Nc2cscc2N1` were 3.77 µM and greater than 30 µM. As to `O=C1CC(c2cccc(NC(=O)Nc3ccc(Cl)c(Cl)c3)c2)=Nc2cscc2N1`, the GI50 was 3.2 µM in the experiment with U-937 and 11 µM in experiment [1]. For the molecule `O=C1CC(c2cccc(NC(=O)Nc3ccc(Cl)cc3)c2)=Nc2cscc2N1`, the GI50 in the experiment on U-937 is 4.55 µM; in experiment [1] it was 5.04 µM. For `O=C1CC(c2ccc(NC(=O)c3ccc(Cl)c(C(F)(F)F)c3)cc2)=Nc2cscc2N1`, growth in [1] was halved (GI50) at 7.85 µM. Consider `O=C(Cc1c[nH]c2ccccc12)Nc1ccc(C2=Nc3cscc3NC(=O)C2)cc1`, for which the GI50 (with U-937; in [1]) was greater than 30 µM each time. Consider `CN1CCN(c2cc(C(=O)Nc3ccc(C4=Nc5cscc5NC(=O)C4)cc3)cc(C(F)(F)F)c2)CC1`, for which the GI50 (in the experiment with U-937; in experiment [1]) was greater than 30 µM each time. Regarding `CC(=O)N1CCC(C(=O)Nc2ccc(C3=Nc4cscc4NC(=O)C3)cc2)CC1`, the GI50 in experiment [1] was greater than 30 µM.

For the molecule `O=C1CC(c2cccc(NC(=O)c3cc(N4CCOCC4)cc(C(F)(F)F)c3)c2)=Nc2cscc2N1`, it took 1.98 µM to inhibit growth in experiment [1] by half (GI50).

In the case of `O=C1CC(c2ccc(NC(=O)Nc3ccc(Cl)cc3)cc2)=Nc2cscc2N1`, the GI50 in the experiment on U-937 came out at 0.964 µM; in experiment [1], 3.12 µM.
